Measurements from PubChem BioAssay AID488820 (Broad Institute, 2010).
Calls of active or inactive are those of the source.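 Rule for the calls: active = compounds raising nuclear GFP-tagged hypoxia factor signal, with fitted half-maximal dose at or below the top valid dose; inconclusive = flat response of 30 to 70% activation, or poor curve fit; inactive = the rest, including opposite-direction effects.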

system: U2OS HIF1a-GFP, nuclear intensity imaging; assay: HIF1a nuclear accumulation inducers, dose response, imaging, U2OS HIF1a-GFP, high content, dry powder (AID 488820); conditions: not given
Method in brief: (§1)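 Material – U2OS cells with GFP-HIF1alpha · Amount – 2,000 cells/well · Buffer or medium – culture medium lacking phenol red · Dosing – Eight-point threefold dilution series, delivered by pin transfer · Schedule – 24 h compound exposure at 37 °C · Repeats – duplicate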

| Compound | AC50 [µM] |
| --- | --- |
| Cc1ccccc1CNc1nc(-c2ccccn2)nnc1-c1ccccc1 | 2.73 |
| c1ccc(-c2nnc(-c3ccccn3)nc2NCC2CCCCC2)cc1 | 0.882 |
| CN(C)c1nc(-c2ccccn2)nnc1-c1ccccc1 | 2.94 |
| O=C(NCCCCO)c1cc(-c2ccccc2)on1 | 2.1 |
| Cn1c(-c2ccccc2)cnc1Nc1nc(-c2ccccn2)nnc1-c1ccccc1 | 4.31 |
| c1ccc(-c2nnc(-c3ccccn3)nc2NCC2CC2)cc1 | 3.37 |
| O=C(NCCN1CCOCC1)c1cc(-c2ccccc2)on1 | 6.66 |
| Cc1cccc(CNc2nc(-c3ccccn3)nnc2-c2ccccc2)c1 | 0.621 |
| c1ccc(-c2csc(Nc3nc(-c4ccccn4)nnc3-c3ccccc3)n2)cc1 | 10.1 |
| OCCCNc1nc(-c2ccccn2)nnc1-c1ccccc1 | 5.73 |
| CN1CCN(c2nc(-c3ccccn3)nnc2-c2ccccc2)CC1 | 5.11 |
| C=CCNc1nc(-c2ccccn2)nnc1-c1ccccc1 | 2.7 |
| c1ccc(-c2nnc(Nc3nc(-c4ccccn4)nnc3-c3ccccc3)s2)cc1 | 7.41 |
| Cc1ccc(CNc2nc(-c3ccccn3)nnc2-c2ccccc2)cc1 | 1.1 |
| c1ccc(-c2nnc(-c3ccccn3)nc2NCCN2CCOCC2)cc1 | 5.41 |
| CCCCNC(=O)c1cc(-c2ccccc2)on1 | 6.16 |
| O=C(NCCCO)c1cc(-c2ccccc2)on1 | 6.09 |
| c1ccc(-c2cnc(Nc3nc(-c4ccccn4)nnc3-c3ccccc3)s2)cc1 | 17.7 |
| c1ccc(-c2nnc(-c3ccccn3)nc2NCCCN2CCOCC2)cc1 | 2.42 |
| Cc1ccc(Nc2nc(-c3ccccn3)nnc2-c2ccccc2)cn1 | 7.08 |
| Cc1cccc(Nc2nc(-c3ccccn3)nnc2-c2ccccc2)n1 | 2.98 |
| c1ccc(-c2nnc(-c3ccccn3)nc2N2CCC(N3CCOCC3)CC2)cc1 | 6.51 |
| c1ccc(-c2nnc(-c3ccccn3)nc2Nc2cnc3ccccc3n2)cc1 | 5.59 |
| CC(C)(C)CCNc1nc(-c2ccccn2)nnc1-c1ccccc1 | 3.27 |
| c1ccc(-c2nnc(-c3ccccn3)nc2N2CCN(c3ccncc3)CC2)cc1 | 2.68 |
| c1ccc(CNc2nc(-c3ccccn3)nnc2-c2ccccc2)cc1 | 3.08 |
| c1ccc(-c2nnc(-c3ccccn3)nc2Nc2nc3ccccc3s2)cc1 | 5.32 |
| O=C(NCCCN1CCOCC1)c1cc(-c2ccccc2)on1 | 18.1 |
| O=C(NCCCn1ccnc1)c1cc(-c2ccccc2)on1 | 8.03 |
| O=C(NCC1CC1)c1cc(-c2ccccc2)on1 | 16.1 |

system: not listed separately; assay: as above; conditions: U2OS HIF1a-GFP, nuclear intensity imaging; at 38 µM (top of the series)
Method in brief: as §1

| Compound | activation |
| --- | --- |
| Cc1ccc(NC(=O)c2cc(-c3ccccc3)on2)cn1 | 25.1% (inactive) |
| O=C(Nc1cnc2ccccc2c1)c1cc(-c2ccccc2)on1 | 5.39% (inactive) |
| O=C(Nc1nnc(-c2ccccc2)s1)c1cc(-c2ccccc2)on1 | -0.482% (inactive) |
| Cn1c(-c2ccccc2)cnc1NC(=O)c1cc(-c2ccccc2)on1 | -4.96% (inactive) |
| Cc1ccc(CNC(=O)c2cc(-c3ccccc3)on2)cc1 | 12.8% (inactive) |
| CN(C)CCNC(=O)c1cc(-c2ccccc2)on1 | 6.65% (inactive) |
| O=C(NC1Cc2ccccc2C1)c1cc(-c2ccccc2)on1 | 6.89% (inactive) |
| O=C(NCC1CCCCC1)c1cc(-c2ccccc2)on1 | 18.3% (inactive) |
| O=C(NCc1ccccc1)c1cc(-c2ccccc2)on1 | 15.8% (inactive) |
| O=C(c1cc(-c2ccccc2)on1)N1CCc2cccnc21 | -2.04% (inactive) |
| Cn1c(NC(=O)c2cc(-c3ccccc3)on2)nc2ccccc21 | -0.56% (inactive) |
| O=C(NC1CCc2ccccc2C1)c1cc(-c2ccccc2)on1 (stereo not drawn) | 30.1% (inactive) |
| O=C(c1cc(-c2ccccc2)on1)N1CCC(N2CCOCC2)CC1 | 14.1% (inactive) |
| O=C(c1cc(-c2ccccc2)on1)N1CCN(c2ccncc2)CC1 | 31% (inactive) |
| O=C(NCCN1CCCCC1)c1cc(-c2ccccc2)on1 | 31.8% (inactive) |
| O=C(Nc1ncc(-c2ccccc2)o1)c1cc(-c2ccccc2)on1 | 7.7% (inactive) |
| O=C(Nc1cn2ccccc2n1)c1cc(-c2ccccc2)on1 | 1.49% (inactive) |
| O=C(c1cc(-c2ccccc2)on1)N1CCC(N2CCCC2)CC1 | 12.8% (inactive) |
| O=C(c1cc(-c2ccccc2)on1)N1CCC(CO)CC1 | -4.8% (inactive) |
| O=C(Nc1nc2ccccc2s1)c1cc(-c2ccccc2)on1 | 12.2% (inactive) |
| O=C(Nc1nc(-c2ccccc2)cs1)c1cc(-c2ccccc2)on1 | 4.03% (inactive) |
| CC(C)(C)CCNC(=O)c1cc(-c2ccccc2)on1 | 17.6% (inactive) |
| CN1CCN(C(=O)c2cc(-c3ccccc3)on2)CC1 | 3.08% (inactive) |
| O=C(Nc1ccc2ccccc2n1)c1cc(-c2ccccc2)on1 | -3.83% (inactive) |
| Cc1cccc(CNC(=O)c2cc(-c3ccccc3)on2)c1 | 11.8% (inactive) |
| Cc1cccc(NC(=O)c2cc(-c3ccccc3)on2)n1 | 9.15% (inactive) |
| Cc1ccccc1CNC(=O)c1cc(-c2ccccc2)on1 | 23% (inactive) |
| O=C(Nc1ncc2ccccc2n1)c1cc(-c2ccccc2)on1 | 1.57% (inactive) |
